The text below walks through data of ChEMBL document CHEMBL3271948, “Irreversible enzyme inhibitors. 200. Active-site-directed inhibitors of deoxycytidine kinase” (J Med Chem, 1977).

The structures appear in SMILES notation. Converted amounts (≈) assume the structure as drawn. The source made the active and inactive calls. No cut-off for these calls is given here.

The term solubility denotes how much of the substance goes into solution per volume. A lower solubility goes with a poorly soluble substance.

In one data set the target is Deoxycytidine kinase (Rattus norvegicus, UniProt P48769). Nature of the data set: (§1) Irreversible inhibition of Walker 256 rat tumor deoxycytidine kinase by [3H]deoxycytidine binding assay. The note with it: read-out: I50. The essentials: (§2)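 Enzyme came from the 0–45% (NH4)2SO4 fraction of Walker 256 rat tumor, treated with 1 M HOAc. The assay contained [3H]deoxycytidine 0.025 mM, ATP 5 mM, MgCl2 5 mM and Tris pH 8.0 buffer 50 mM. Inhibitor was added in DMSO. Phosphorylated product was measured by adsorption to DEAE-cellulose filter disks. Inhibition was expressed as V0/V1, the uninhibited over the inhibited rate.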
Sequence of Deoxycytidine kinase (P48769 whole entry): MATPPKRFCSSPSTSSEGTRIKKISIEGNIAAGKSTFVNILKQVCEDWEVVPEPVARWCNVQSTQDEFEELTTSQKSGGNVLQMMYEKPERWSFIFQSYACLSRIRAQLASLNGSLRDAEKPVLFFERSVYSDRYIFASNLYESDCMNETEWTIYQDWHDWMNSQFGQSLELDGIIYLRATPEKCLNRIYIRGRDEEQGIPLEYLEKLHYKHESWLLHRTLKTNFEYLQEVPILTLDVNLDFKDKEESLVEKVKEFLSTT

For data set [1], the target named is Deoxycytidine kinase (Rattus norvegicus) (UniProt P48769). The data set is described as §1. The essentials:
as §2

Data set [2] has the same target. Briefly: Irreversible inhibition of Walker 256 rat tumor deoxycytidine kinase assessed as ratio of V0/V1 by [3H]deoxycytidine binding assay. An outline of the steps: as §2
Data set [3] can be described thus: Maximum solubility of the compound. In kind it is physicochemical.

Sequence of Deoxycytidine kinase (Rattus norvegicus) (P48769 whole entry): as above

Regarding `Nc1ccn(CCCOc2ccccc2)c(=O)n1`, the IC50 on Deoxycytidine kinase worked out at 2500 µM. In data set [1], this compound registered an IC of 2.5 mM. Moreover, the Ratio in data set [2] is 2.
For `O=C(Nc1ccnc(=O)[nH]1)c1ccccc1`, the inhibition entry in data set [1] is “inactive”.
`CCCOc1nccc(N)n1` registered an IC in data set [1] of 5 mM. Further, the Ratio in data set [2] is 1.
With `Nc1cc(OCc2ccccc2)ncn1`, in data set [1], the inhibition entry is “inactive”.
Consider `Nc1ccn(CCOc2ccccc2)c(=O)n1`, for which, on Deoxycytidine kinase, the IC50 came to 6000 µM. Moreover, in data set [1], the IC was 5 mM. The Ratio in data set [2] was found to be 1.8.
Regarding `CCCCCSc1nccc(N)n1`, the IC50 on Deoxycytidine kinase is 2600 µM. In data set [1], this compound registered an IC of 2.6 mM. The Ratio in data set [2] stood at 2.
The corresponding values for `CCCn1ccc(N)nc1=O` are 12000 µM, 5 mM and 1.4.
As to `Nc1ccnc(SCc2ccccc2)n1`, the IC50 at Deoxycytidine kinase came out at 2800 µM. Besides, the IC in data set [1] came out at 4 mM. Further, the Ratio in data set [2] amounted to 2.8.
`CSc1nc(N)cc(OCc2ccccc2)n1`: the inhibition result in data set [1] was “inactive”.
Turning to `CC(=O)Nc1cc[nH]c(=O)n1`, in data set [1], the inhibition result was “inactive”.
The compound `Nc1ccnc(SCc2ccc(Cl)cc2)n1` came in with a solubility in data set [3] of 1000 µM (≈ 252 µg/mL). Besides, the IC50 at Deoxycytidine kinase worked out at 1000 µM. In addition, in data set [2], the Ratio was 2.
As for `CCCCCNc1cc[nH]c(=O)n1`, the inhibition result in data set [1] was “inactive”.
Regarding `Nc1ccnc(SCCCOc2ccccc2)n1`, the concentration in solution in data set [3] (solubility) was 1000 µM (≈ 261 µg/mL). Also, the IC50 on Deoxycytidine kinase was 2000 µM. In addition, the Ratio in data set [2] amounted to 1.5.
`COCCOc1nccc(N)n1` showed an IC in data set [1] of 5 mM. Moreover, the Ratio in data set [2] worked out at 1.
Take `Nc1cc(OCc2ccccc2)[nH]c(=O)n1`: in data set [1], the inhibition result was “inactive”.
Turning to `COc1ccc(-c2c[nH]c(=O)nc2N)cc1`, the inhibition result in data set [1] was “inactive”.
Take `Nc1ccnc(Sc2ccc3ccccc3c2)n1`: the concentration in solution in data set [3] (solubility) was 500 µM (≈ 127 µg/mL). In addition, the IC50 on Deoxycytidine kinase came out at 500 µM. Also, the Ratio in data set [2] amounted to 2.
Turning to `O=c1nc(NCc2ccccc2)cc[nH]1`, the inhibition result in data set [1] is “inactive”.
On to `CC(C)CCn1ccc(N)nc1=O`, for which, on Deoxycytidine kinase, the IC50 came to 5000 µM. In data set [1], this compound returned an IC of 5 mM. The Ratio in data set [2] came to 2.
For `CCCCCCCCOc1nccc(N)n1`, in data set [3], the concentration in solution (solubility) came to 250 µM (≈ 55.8 µg/mL). The IC50 at Deoxycytidine kinase stood at 1000 µM. Also, in data set [2], the Ratio amounted to 1.5.
For the compound `Nc1ccn(CCCCc2ccccc2)c(=O)n1`, the solubility in data set [3] stood at 1000 µM (≈ 243 µg/mL). For the same compound, the IC50 at Deoxycytidine kinase came out at 1000 µM. The Ratio in data set [2] was 2.
For the compound `Nc1cc(Nc2ccccc2)[nH]c(=O)n1`, the inhibition result in data set [1] was “inactive”.
In data set [3], `Nc1ccnc(SCCCCc2ccccc2)n1` came in with a solubility of 500 µM (≈ 130 µg/mL). Also, the IC50 on Deoxycytidine kinase was 1000 µM. In addition, the Ratio in data set [2] came out at 1.5.
For the compound `Nc1ccnc(OCc2ccccc2)n1`, on Deoxycytidine kinase, the IC50 worked out at 6000 µM. For the same compound, the IC in data set [1] came to 7.5 mM. In addition, in data set [2], the Ratio was found to be 2.4.
On to `Nc1ccnc(Oc2ccc(Cl)cc2)n1`, for which, on Deoxycytidine kinase, the IC50 stood at 5000 µM. In data set [1], this compound showed an IC of 5 mM. Also, the Ratio in data set [2] came to 2.
Consider `Nc1cc[nH]c(=O)n1`, for which, in data set [1], the IC worked out at 10 mM. The Ratio in data set [2] was 1.
For the compound `Nc1cc(NCc2ccccc2)[nH]c(=O)n1`, in data set [1], the inhibition result was “inactive”.
Same read-out and setting: the same measure for `Oc1nccc(Nc2ccccc2)n1`: “inactive”.
Turning to `Nc1ccn(-c2cccc3ccccc23)c(=O)n1`, the concentration in solution in data set [3] (solubility) came to 500 µM (≈ 119 µg/mL). In addition, the IC50 at Deoxycytidine kinase stood at 1500 µM. Moreover, in data set [2], the Ratio came to 1.4.
`Nc1ccn(Cc2ccccc2)c(=O)n1`: the solubility in data set [3] came to 2500 µM (≈ 503 µg/mL). In addition, the IC50 at Deoxycytidine kinase is 12000 µM. Moreover, the Ratio in data set [2] was 1.4.
Take `Nc1nc(=O)[nH]cc1-c1ccc(Cl)c(Cl)c1`: the inhibition result in data set [1] is “inactive”.
Consider `CS(=O)(=O)c1nc(N)cc(OCc2ccccc2)n1`, for which the inhibition result in data set [1] was “inactive”.
With `CCCCCOc1nccc(N)n1`, at Deoxycytidine kinase, the IC50 was 7000 µM. Further, the IC in data set [1] is 10 mM. For the same compound, the Ratio in data set [2] came to 3.6.
Take `CCCCNc1cc(N)nc(=O)[nH]1`: the inhibition entry in data set [1] was “inactive”.
